# Test results as given in ChEMBL document CHEMBL4043273, “Phenotypic Optimization of Urea-Thiophene Carboxamides To Yield Potent, Well Tolerated, and Orally Active Protective Agents against Aminoglycoside-Induced Hearing Loss” (J Med Chem, 2018).
# Activity calls are given as the source filed them.
# What was measured:
# HepG2 = test: Cytotoxicity against human HepG2 cells assessed as decrease in cell growth after 72 hrs by celltiter glo assay; type: cell-based; conditions: HepG2, 72 h
# [1] = target: Voltage-gated inwardly rectifying potassium channel KCNH2 (Homo sapiens, UniProt Q12809)
# Voltage-gated inwardly rectifying potassium channel KCNH2, sequence (Q12809 whole entry): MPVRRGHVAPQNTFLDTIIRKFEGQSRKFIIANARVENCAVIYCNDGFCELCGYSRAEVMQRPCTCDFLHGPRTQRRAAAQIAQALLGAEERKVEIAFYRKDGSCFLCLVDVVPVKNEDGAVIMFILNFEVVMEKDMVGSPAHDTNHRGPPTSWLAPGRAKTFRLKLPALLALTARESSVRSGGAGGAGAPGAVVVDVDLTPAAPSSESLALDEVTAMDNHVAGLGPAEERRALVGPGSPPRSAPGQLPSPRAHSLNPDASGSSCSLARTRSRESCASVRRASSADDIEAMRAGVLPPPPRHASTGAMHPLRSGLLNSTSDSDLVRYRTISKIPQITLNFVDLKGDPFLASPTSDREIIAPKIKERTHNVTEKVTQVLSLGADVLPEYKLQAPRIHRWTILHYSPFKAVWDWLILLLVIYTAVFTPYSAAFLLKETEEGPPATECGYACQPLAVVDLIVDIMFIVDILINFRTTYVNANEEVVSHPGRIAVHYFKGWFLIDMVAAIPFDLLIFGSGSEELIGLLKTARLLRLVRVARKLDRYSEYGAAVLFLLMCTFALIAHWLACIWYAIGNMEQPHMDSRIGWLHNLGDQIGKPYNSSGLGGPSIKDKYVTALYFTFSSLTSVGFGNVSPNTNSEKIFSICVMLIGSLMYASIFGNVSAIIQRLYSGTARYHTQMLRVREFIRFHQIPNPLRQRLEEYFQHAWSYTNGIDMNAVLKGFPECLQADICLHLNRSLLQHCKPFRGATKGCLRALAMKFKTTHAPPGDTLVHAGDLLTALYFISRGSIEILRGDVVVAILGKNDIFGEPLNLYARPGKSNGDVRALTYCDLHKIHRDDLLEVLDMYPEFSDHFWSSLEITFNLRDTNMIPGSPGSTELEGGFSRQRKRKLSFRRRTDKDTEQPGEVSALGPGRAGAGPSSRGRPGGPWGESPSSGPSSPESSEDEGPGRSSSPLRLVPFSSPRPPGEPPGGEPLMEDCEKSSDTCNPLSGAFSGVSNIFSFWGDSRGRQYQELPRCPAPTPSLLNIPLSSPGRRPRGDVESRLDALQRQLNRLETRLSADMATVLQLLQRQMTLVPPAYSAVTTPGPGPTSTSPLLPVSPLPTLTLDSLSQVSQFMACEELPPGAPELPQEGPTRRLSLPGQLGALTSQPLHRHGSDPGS
# [2] = (§1) Oral bioavailability in rat at 25 mg/kg; type: ADME, organism-based; conditions: in vivo
# [3] = Aqueous solubility of compound at pH 7.4; type: physicochemical
# [4] = (§2) Protein binding in rat plasma; type: ADME, cell-free; conditions: read-out: PPB
# [5] = Drug metabolism assessed as air oxidation; type: physicochemical
# Rattus norvegicus [6] = test: Acute toxicity in rat at 50 mg/kg, iv; type: organism-based; conditions: in vivo
# [7] = Ratio of IC50 for human ERG expressed in HEK293 cells to HC50 for protection against neomycin-induced hair cell death in AB zebra fish larvae
# [8] = (§3) Protein binding in human plasma; type: ADME, cell-free; conditions: read-out: PPB
# [9] = (§4) Elimination half life in rat by LC-MS method; type: ADME; conditions: in vivo, read-out: beta t1/2 (converted)
# Danio rerio [10] = species on record: Danio rerio; test: Protection against neomycin-induced hair cell death in AB zebra fish larvae assessed as increase in hair cell survival preincubated for 1 hr followed by neomycin challenge for 1 hr by DASPEI staining-based epifluorescence dissecting microscopic method; type: functional
# [11] = Protein binding in plasma; conditions: read-out: PPB (converted)
# [12] = Permeability across MDCK cells expressing MDR1; type: ADME, cell-based, Canis lupus familiaris; conditions: dog, read-out: permeability
# Danio rerio [13] = species on record: Danio rerio; test: Protection against neomycin-induced hair cell death in AB zebra fish larvae assessed as increase in hair cell survival at 2.8 uM preincubated for 1 hr followed by neomycin challenge for 1 hr by DASPEI staining-based epifluorescence dissecting microscopic method relative to control; type: functional
# In short: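 AB larvae raised at 28.5°C in embryo medium and tested at 5-7 dpf, ten fish per basket. Pretreatment with compound for 1 h at 1.56–25 µM (halved further if the lowest dose protected), then compound plus 200 µM neomycin for 1 h. After rinsing, 0.05% DASPEI stain for 15 min and MS222 anaesthesia. Ten neuromasts per fish scored 0–2 under epifluorescence, normalised to untreated fish as % survival; HC50 linearly interpolated.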
# Cytochrome P450 3A4 = Cytochrome P450 3A4 (Homo sapiens, UniProt P08684); test: Inhibition of CYP3A4 (unknown origin); type: ADME
# Cytochrome P450 3A4, sequence (P08684 whole entry): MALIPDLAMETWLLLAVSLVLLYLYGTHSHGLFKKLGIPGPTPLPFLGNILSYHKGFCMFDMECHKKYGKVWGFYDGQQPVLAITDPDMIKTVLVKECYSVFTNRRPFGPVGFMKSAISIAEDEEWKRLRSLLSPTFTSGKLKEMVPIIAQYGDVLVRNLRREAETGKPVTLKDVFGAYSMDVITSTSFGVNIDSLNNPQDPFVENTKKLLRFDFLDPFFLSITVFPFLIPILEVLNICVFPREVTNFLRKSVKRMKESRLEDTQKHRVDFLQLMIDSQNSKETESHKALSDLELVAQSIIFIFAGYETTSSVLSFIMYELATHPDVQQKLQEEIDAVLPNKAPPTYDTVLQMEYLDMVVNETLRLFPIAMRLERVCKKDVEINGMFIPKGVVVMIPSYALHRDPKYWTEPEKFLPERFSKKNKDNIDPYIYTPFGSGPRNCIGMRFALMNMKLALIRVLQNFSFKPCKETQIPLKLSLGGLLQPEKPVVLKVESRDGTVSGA
# Cytochrome P450 2D6 = Cytochrome P450 2D6 (Homo sapiens, UniProt P10635); test: Inhibition of CYP2D6 (unknown origin); type: ADME
# Cytochrome P450 2D6, sequence (P10635 whole entry): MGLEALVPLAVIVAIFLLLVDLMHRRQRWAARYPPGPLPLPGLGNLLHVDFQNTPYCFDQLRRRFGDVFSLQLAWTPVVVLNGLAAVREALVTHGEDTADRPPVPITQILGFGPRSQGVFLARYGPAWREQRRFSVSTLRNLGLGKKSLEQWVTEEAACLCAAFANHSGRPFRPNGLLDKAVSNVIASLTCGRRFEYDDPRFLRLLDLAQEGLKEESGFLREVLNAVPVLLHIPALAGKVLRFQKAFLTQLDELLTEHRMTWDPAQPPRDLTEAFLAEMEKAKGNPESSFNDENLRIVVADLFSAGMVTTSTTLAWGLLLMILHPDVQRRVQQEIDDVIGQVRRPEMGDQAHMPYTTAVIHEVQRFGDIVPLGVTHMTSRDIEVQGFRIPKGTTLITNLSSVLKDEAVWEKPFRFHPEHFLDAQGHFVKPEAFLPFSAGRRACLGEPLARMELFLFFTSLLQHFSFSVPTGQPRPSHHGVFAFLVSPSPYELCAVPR
# Cytochrome P450 2C19 = Cytochrome P450 2C19 (Homo sapiens, UniProt P33261); test: Inhibition of CYP2C19 (unknown origin); type: ADME
# Cytochrome P450 2C19, sequence (P33261 whole entry): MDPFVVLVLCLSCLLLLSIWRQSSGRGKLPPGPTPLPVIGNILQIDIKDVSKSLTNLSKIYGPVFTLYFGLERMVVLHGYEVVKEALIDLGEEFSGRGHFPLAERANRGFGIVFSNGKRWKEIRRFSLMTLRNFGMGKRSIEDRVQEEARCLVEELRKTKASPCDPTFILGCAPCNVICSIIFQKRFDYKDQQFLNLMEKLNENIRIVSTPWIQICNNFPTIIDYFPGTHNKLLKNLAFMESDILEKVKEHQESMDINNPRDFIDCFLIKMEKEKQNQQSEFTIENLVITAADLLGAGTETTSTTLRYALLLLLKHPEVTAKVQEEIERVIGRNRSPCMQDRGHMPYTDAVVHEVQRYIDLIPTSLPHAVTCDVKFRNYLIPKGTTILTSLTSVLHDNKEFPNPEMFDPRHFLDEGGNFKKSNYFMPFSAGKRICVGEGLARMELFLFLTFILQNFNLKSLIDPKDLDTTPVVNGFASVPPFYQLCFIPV
# Cytochrome P450 2C9 = Cytochrome P450 2C9 (Homo sapiens, UniProt P11712); test: Inhibition of CYP2C9 (unknown origin); type: ADME
# Cytochrome P450 2C9, sequence (P11712 whole entry): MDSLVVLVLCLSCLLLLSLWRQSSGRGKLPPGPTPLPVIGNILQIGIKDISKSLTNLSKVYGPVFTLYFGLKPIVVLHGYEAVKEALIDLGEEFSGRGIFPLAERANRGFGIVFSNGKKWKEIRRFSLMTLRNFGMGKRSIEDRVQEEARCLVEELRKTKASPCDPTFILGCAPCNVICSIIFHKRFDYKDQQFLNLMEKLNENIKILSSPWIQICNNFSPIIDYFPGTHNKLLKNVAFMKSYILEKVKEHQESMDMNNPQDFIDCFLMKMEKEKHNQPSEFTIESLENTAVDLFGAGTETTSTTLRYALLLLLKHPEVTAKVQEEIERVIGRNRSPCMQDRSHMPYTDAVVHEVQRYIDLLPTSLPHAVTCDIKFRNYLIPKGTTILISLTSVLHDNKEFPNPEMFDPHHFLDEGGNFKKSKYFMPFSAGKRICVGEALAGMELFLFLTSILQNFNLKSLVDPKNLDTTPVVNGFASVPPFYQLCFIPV
# [14] = Metabolic stability in microsomes (unknown origin); type: ADME, Microsome
# Rattus norvegicus [15] = test: Change in hearing threshold in Fischer 344 rat at 5 to 25 mg/kg/day administered via oral gavage for 12 days; type: ADME, organism-based; conditions: in vivo, 288 h
# In short: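 Fischer 344 rats given compound alone by oral gavage at 5 or 25 mg/kg/day for 12 days (n=3 per dose), vehicle PEG300:DMA:EtOH:H2O. ABR thresholds measured before dosing and after a 2-week recovery, under isoflurane anaesthesia in a sound-attenuating chamber.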
# Escherichia coli [16] = test: Effect on neomycin MBC for Escherichia coli ATCC 25922; type: functional
# Rattus norvegicus [17] = test: Protection against kanamycin-induced hearing loss at 8 to 32 kHz in Sprague-Dawley rat at 25 mg/kg/day, ip treated for 14 days followed by recovery without treatment for additional 14 days by auditory brain stem response assay; type: functional, organism-based
# Escherichia coli [18] = test: Effect on neomycin MIC for Escherichia coli ATCC 25922; type: functional
# Rattus norvegicus [19] = test: as §1; type: ADME, organism-based; conditions: in vivo
# Plasma [20] = test: as §2; type: ADME, cell-free
# Plasma [21] = test: as §3; type: ADME, cell-free
# Rattus norvegicus [22] = species on record: Rattus norvegicus; test: as §4; type: ADME; conditions: in vivo
# Pseudomonas aeruginosa [23] = test: Effect on neomycin MIC for Pseudomonas aeruginosa 6325; type: functional
# Pseudomonas aeruginosa [24] = test: Effect on amikacin MIC for Pseudomonas aeruginosa 6471; type: functional
# Pseudomonas aeruginosa [25] = test: Effect on kanamycin MIC for Pseudomonas aeruginosa 6160; type: functional
# Pseudomonas aeruginosa [26] = test: Effect on tobramycin MIC for Pseudomonas aeruginosa 103 ATCC 27853; type: functional
# Pseudomonas aeruginosa [27] = test: Effect on neomycin MIC for aminoglycoside-resistant Pseudomonas aeruginosa 6322; type: functional
# Pseudomonas aeruginosa [28] = test: Effect on amikacin MIC for Pseudomonas aeruginosa 103 ATCC 27853; type: functional
# Pseudomonas aeruginosa [29] = test: Effect on tobramycin MIC for Pseudomonas aeruginosa 6471; type: functional
# Pseudomonas aeruginosa [30] = test: Effect on tobramycin MIC for Pseudomonas aeruginosa 6325; type: functional
# Pseudomonas aeruginosa [31] = test: Effect on kanamycin MIC for Pseudomonas aeruginosa 103 ATCC 27853; type: functional
# Pseudomonas aeruginosa [32] = test: Effect on amikacin MIC for Pseudomonas aeruginosa 6160; type: functional
# Pseudomonas aeruginosa [33] = test: Effect on amikacin MIC for Pseudomonas aeruginosa 6325; type: functional
# [34] = tested on: Mycobacterium tuberculosis; test: Effect on amikacin-induced antibacterial activity against Mycobacterium tuberculosis in mouse pulmonary tuberculosis model; type: functional
# Pseudomonas aeruginosa [35] = test: Effect on kanamycin MIC for Pseudomonas aeruginosa 6325; type: functional
# [36] = tested on: Mycobacterium tuberculosis; test: Effect on amikacin MIC for Mycobacterium tuberculosis H37Rv at 1 to 10 uM; type: functional
# Pseudomonas aeruginosa [37] = test: Effect on amikacin MIC for aminoglycoside-resistant Pseudomonas aeruginosa 6322; type: functional
# Rattus norvegicus [38] = test: Protection against amikacin-induced hearing loss at 2 to 32 kHz in Fischer 344 rat at 5 mg/kg/day administered via oral gavage for 12 days followed by recovery without treatment for additional 14 days by auditory brain stem response assay; type: functional, organism-based
# In short: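 Male Fischer 344 rats had ABR thresholds measured 1–2 weeks before treatment and 2 weeks after it, under isoflurane, on a heating pad near 37°C, in a sound-attenuating chamber. Amikacin 320 mg/kg/day s.c. for 12 days, with compound 5 mg/kg/day by oral gavage in PEG300:DMA:EtOH:H2O. Groups: amikacin alone or amikacin plus compound.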
# Pseudomonas aeruginosa [39] = test: Effect on neomycin MIC for Pseudomonas aeruginosa 103 ATCC 27853; type: functional
# [40] = tested on: Mycobacterium tuberculosis; test: Effect on kanamycin-induced antibacterial activity against Mycobacterium tuberculosis in mouse pulmonary tuberculosis model; type: functional
# Pseudomonas aeruginosa [41] = test: Effect on tobramycin MIC for Pseudomonas aeruginosa 6160; type: functional
# [42] = tested on: Mycobacterium tuberculosis; test: Effect on moxifloxacin-induced antibacterial activity against Mycobacterium tuberculosis in mouse pulmonary tuberculosis model; type: functional
# Pseudomonas aeruginosa [43] = test: Effect on neomycin MIC for Pseudomonas aeruginosa 6471; type: functional
# Pseudomonas aeruginosa [44] = test: Effect on kanamycin MIC for Pseudomonas aeruginosa 6471; type: functional
# Pseudomonas aeruginosa [45] = test: Effect on tobramycin MIC for aminoglycoside-resistant Pseudomonas aeruginosa 6322; type: functional
# Pseudomonas aeruginosa [46] = test: Effect on neomycin MIC for Pseudomonas aeruginosa 6160; type: functional
# Rattus norvegicus [47] = test: Protection against amikacin-induced hair cell death in Fischer 344 rat corti at 5 mg/kg/day administered via oral gavage for 12 days followed by recovery without treatment for additional 14 days by immunohistochemical method; type: functional, organism-based
# In short: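 Rats given amikacin 320 mg/kg/day s.c. plus compound 5 mg/kg p.o. daily for 12 days; saline s.c. controls. Cochleae fixed in 4% paraformaldehyde and dissected. Organ of Corti immunostained for myosin 7A (hair cells), Sox2 (supporting-cell nuclei) and neurofilament (neuronal processes). Basal turn imaged by confocal microscopy.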
# Pseudomonas aeruginosa [48] = test: Effect on kanamycin MIC for aminoglycoside-resistant Pseudomonas aeruginosa 6322; type: functional
# [49] = aqueous medium, read-out: solubility
structure (smiles),measurement,setting,value
NC(=O)c1c(NC(=O)Nc2ccc(Cl)cc2)sc2c1CCN(CCCNC(=O)CCc1c[nH]c3ccccc13)C2,IC50,HepG2,17 µM
same,IC50,[1],20.1 µM
same,bioavailability,[2],> 1%
same,solubility,[3]; [49],86 µM
same,fraction unbound,[4],0.001
same,Drug metabolism,[5],Metabolite_Detected
same,Activity,Rattus norvegicus [6],Non-Toxic
same,Ratio,[7],201
same,fraction unbound,[8],0.001
same,half-life,[9],7.1 h
same,EC50,Danio rerio [10],0.1 µM
CCN1CCc2c(sc(NC(=O)Nc3ccc(Cl)cc3)c2C(N)=O)C1 [listing 1 of 2 here],solubility,[3]; buffer,85 µM
NC(=O)c1c(NC(=O)Nc2ccc(Cl)cc2)sc2c1CC[N+]1(CCCC1)C2,IC50,[1],3.51 µM
same,EC50,Danio rerio [10],0.41 µM
"CN1[C@@H]2CC[C@H]1c1c(sc(NC(=O)Nc3ccc(Cl)cc3)c1C(N)=O)C2 (single isomer, unassigned)",solubility,[3]; [49],76 µM
CC[N+]1(C)CCc2c(sc(NC(=O)Nc3ccc(Cl)cc3)c2C(N)=O)C1 (centres undefined),IC50,[1],3.38 µM
same,EC50,Danio rerio [10],1.96 µM
CN1[C@@H]2CC[C@H]1c1c(sc(NC(=O)Nc3ccc(Cl)cc3)c1C(N)=O)C2.Cl,IC50,HepG2,> 300 µM
same,fraction unbound,[11],0.1
same,bioavailability,[2],> 50%
same,Papp,[12],5.2 ×10⁻⁶ cm/s
same,solubility,[3]; [49],86 µM
same,%max,Danio rerio [13],98%
same,fraction unbound,[4],0.099 to 0.14
same,Drug metabolism,[5],Metabolite_Notdetected
same,IC50,Cytochrome P450 3A4,46 µM
same,IC50,Cytochrome P450 2D6,> 100 µM
same,Activity,Rattus norvegicus [6],Non-Toxic
same,Ratio,[7],47
same,fraction unbound,[8],0.093 to 0.11
same,half-life,[9],7.8 h
same,IC50,Cytochrome P450 2C19,58 µM
same,IC50,Cytochrome P450 2C9,60 µM
same,EC50,Danio rerio [10],0.12 µM
same,Stability,[14],Stable
same,Activity,Rattus norvegicus [15],Non-Toxic
CCN1CCc2c(sc(NC(=O)Nc3ccc(Cl)cc3)c2C(N)=O)C1 [listing 2 of 2 here],Activity,Escherichia coli [16],inactive
same,Activity,Rattus norvegicus [17],Active
same,Activity,Escherichia coli [18],inactive
CC1(C)Cc2c(sc(NC(=O)Nc3ccc(Cl)cc3)c2C(N)=O)C(C)(C)N1.Cl,IC50,HepG2,> 300 µM
same,IC50,[1],> 30 µM
same,F,Rattus norvegicus [19],21%
same,solubility,[3]; buffer,13 µM
same,PPB,Plasma [20],95.8%
same,Drug metabolism,[5],Metabolite_Notdetected
same,inhibition (INH),Cytochrome P450 3A4; human,Not Active
same,inhibition (INH),Cytochrome P450 2D6; human,Not Active
same,Activity,Rattus norvegicus [6],Non-Toxic
same,Ratio,[7],>24
same,PPB,Plasma [21],96.5%
same,beta t1/2,Rattus norvegicus [22],6.2 h
same,inhibition (INH),Cytochrome P450 2C19; human,Not Active
same,inhibition (INH),Cytochrome P450 2C9; human,Not Active
same,EC50,Danio rerio [10],1.24 µM
CN1[C@@H]2CC[C@H]1c1c(sc(NC(=O)Nc3ccc(Cl)cc3)c1C(N)=O)C2,Activity,Pseudomonas aeruginosa [23],inactive
same,Activity,Pseudomonas aeruginosa [24],inactive
same,Activity,Pseudomonas aeruginosa [25],inactive
same,Activity,Pseudomonas aeruginosa [26],inactive
same,Activity,Escherichia coli [16],inactive
same,Activity,Pseudomonas aeruginosa [27],inactive
same,Activity,Pseudomonas aeruginosa [28],inactive
same,Activity,Pseudomonas aeruginosa [29],inactive
same,Activity,Pseudomonas aeruginosa [30],inactive
same,Activity,Pseudomonas aeruginosa [31],inactive
same,Activity,Pseudomonas aeruginosa [32],inactive
same,Activity,Pseudomonas aeruginosa [33],inactive
same,Activity,[34],inactive
same,Activity,Pseudomonas aeruginosa [35],inactive
same,Activity,[36],inactive
same,Activity,Pseudomonas aeruginosa [37],inactive
same,Activity,Rattus norvegicus [38],Active
same,Activity,Pseudomonas aeruginosa [39],inactive
same,Activity,[40],inactive
same,Activity,Pseudomonas aeruginosa [41],inactive
same,Activity,[42],inactive
same,Activity,Pseudomonas aeruginosa [43],inactive
same,Activity,Pseudomonas aeruginosa [44],inactive
same,Activity,Pseudomonas aeruginosa [45],inactive
same,Activity,Pseudomonas aeruginosa [46],inactive
same,Activity,Rattus norvegicus [47],Active
same,Activity,Escherichia coli [18],inactive
same,Activity,Pseudomonas aeruginosa [48],inactive
CC1(C)Cc2c(sc(NC(=O)Nc3ccc(Cl)cc3)c2C(N)=O)C(C)(C)N1,solubility,[3]; buffer,83 µM
NC(=O)c1c(NC(=O)Nc2ccc(Cl)cc2)sc2c1CC[N+]1(CCOCC1)C2,IC50,[1],12.4 µM
same,EC50,Danio rerio [10],1.21 µM
CCN1CCc2c(sc(NC(=O)Nc3ccc(Cl)cc3)c2C(N)=O)C1.Cl,IC50,HepG2,> 300 µM
same,IC50,[1],3.26 µM
same,F,Rattus norvegicus [19],46%
same,PPB,Plasma [20],94.1%
same,Drug metabolism,[5],Metabolite_Detected
same,Activity,Rattus norvegicus [6],Non-Toxic
same,PPB,Plasma [21],95.9%
same,beta t1/2,Rattus norvegicus [22],2.1 h
same,EC50,Danio rerio [10],3.12 µM
